Screening data from PubChem.
Most compounds without a hit are left out; they make up all but 4.8% or so of the library.
STAT1 act: STAT1 signaling activators, primary screen, cell-based, HTS, luciferase reporter | NIH 3T3 STAT1-luciferase reporter, IFN-gamma, luminescence; 100% = IFN-gamma alone, no compound | activation (% of control), % at 5.5 µM | 200,000 compounds, 2.6% hits;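 active = activation above the screen-wide mean activation plus 3 SD, cut at about 130% in these data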;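 also: raw ratio to IFN-gamma control signal so 100% means no change and 0% no light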
FLuc stim CS: FLuc activators, initial screening, artefact control for FLuc-dependent activation tests, biochemical, ATPlite luminescence | Luciferin 4-monooxygenase (Photinus pyralis), P08659 | ATPlite luciferase biochemical, 10 min; 0 = ATP-free wells, 1 = DMSO control | activation factor at 10 µM | 200,000 tested, under 10 active | AID 1027, 2008;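 active = luciferase activation factor, scaled between plate controls, of at least 2 with compound at 10 µM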
Target sequence (P08659 whole entry, looked up): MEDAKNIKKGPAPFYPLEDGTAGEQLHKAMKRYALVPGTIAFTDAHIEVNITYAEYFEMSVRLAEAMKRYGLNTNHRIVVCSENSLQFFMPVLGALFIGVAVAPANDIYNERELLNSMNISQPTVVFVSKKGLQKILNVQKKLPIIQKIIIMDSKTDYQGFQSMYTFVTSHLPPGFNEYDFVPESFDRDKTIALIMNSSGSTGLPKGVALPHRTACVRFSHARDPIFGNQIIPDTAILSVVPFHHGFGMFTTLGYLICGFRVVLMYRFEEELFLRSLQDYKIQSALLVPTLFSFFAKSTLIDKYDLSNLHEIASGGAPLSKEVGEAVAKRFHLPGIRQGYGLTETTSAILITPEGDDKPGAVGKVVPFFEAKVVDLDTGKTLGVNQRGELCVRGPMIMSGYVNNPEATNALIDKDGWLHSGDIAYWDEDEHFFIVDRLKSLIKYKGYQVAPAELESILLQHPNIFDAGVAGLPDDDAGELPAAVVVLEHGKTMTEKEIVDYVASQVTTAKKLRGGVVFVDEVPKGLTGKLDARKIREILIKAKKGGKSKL
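Assay system: Luciferase/luciferin detection reagent, cell-free biochemical luciferase assay / Also added: ATP substrate / Schedule: 10 min at ambient temperature / Measured by: luminescence measurement of luciferase light output / Benchmarks: low control with PBS replacing ATP, high control enzyme plus ATP without compound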
APP 5'UTR act: activators of APP 5'UTR luciferase reporter, primary screen, SH-SY5Y cells. SH-SY5Y APP 5'UTR luciferase reporter, luminescence; zero percent = DMSO vehicle wells. activation, % at 2 µM. 190,000 compounds, 1% hits. AID 1276, 2008;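 active = activation above a set limit, based on mean plus 3 SD of controls, cut at about 140% in these data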
APP 5UTR inh: inhibitors of APP translation via 5'UTR reporter, primary screen, APP 5'UTR luciferase, SH-SY5Y cells; 190,000 compounds, 0.82% hits; SH-SY5Y APP 5'UTR-luciferase reporter, luminescence; inhibition, % at 2 µM; AID 1285, 2008;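 active = inhibition above a set limit, derived from the sample mean plus 3 SD, cut at about 45% in these data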
NF-kB neuron act: activators of NF-kB expression in neurons, primary screen, cell-based, HTS | human neuronal cells, NF-kB reporter expression; stronger effect = higher value | fold change at 12.5 µM | 190,000 compounds, 1.6% hits; in the data active = fold change above about 3.3
FLuc inhib CS: firefly luciferase enzyme inhibitors, primary screen, artefact control for luciferase-based inhibitor screens, biochemical, luminescence, ATPLite. 10 min. inhibition, % at 10 µM. 200,000 compounds, 1.5% hits;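 active = inhibition above about 50% when tested at 10 µM, limit read from the data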
The depositor's hits bear a star; . = no result shown.

SMILES | STAT1 act | FLuc stim CS | APP 5'UTR act | APP 5UTR inh | NF-kB neuron act | FLuc inhib CS
CCOC(=O)c1ccc(NC(=S)Nc2ccccn2)cc1 | 129* | 1 | 52 | -52 | 1.7 | 3
Cc1cc(C)c2c(N)c3ccccc3nc2n1 | 132* | 1.1 | -11 | 11 | 1.3 | -8
C/C(N)=C(/C#N)C(=O)COC(=O)C1CCC(C(C)(C)C)CC1 (configuration not stated) | 97 | 1 | 11 | -11 | 0.75 | 0
O=C1CC(/C=C/c2cccnc2)=Nc2ccccc2N1 | 94 | 0.9 | 24 | -24 | 1.8 | 6
Nc1nc(COc2ccccc2)cs1 | 102 | 1 | 17 | -17 | 1.4 | -3
COc1ccc(-c2ncncc2-c2csc(C)n2)c(O)c1OC | 100 | 1 | 0 | 0 | 1 | -4
O=C(c1ccc(Cl)cc1)c1cnc(Nc2ccccc2Cl)s1 | 145* | 0.4 | 116 | -116 | 3.2 | 58*
CC(=O)Nc1ccc(S(=O)(=O)N/N=C/c2ccc(C)s2)cc1 | 114 | 0.9 | 17 | -17 | 1.9 | 14
CC(C)C(=O)NC(=S)Nc1ccc(S(=O)(=O)N(C)Cc2ccccc2)cc1 | 104 | 1.1 | 1 | -1 | 0.97 | -5
O=[N+]([O-])c1ccc(NC(=S)N2CCc3ccccc3C2)cc1 | 101 | 1 | -3 | 3 | 1.2 | -5
COc1ccc(C(=O)C(CCC(CNC(C)(C)C)C(=O)c2ccc(OC)cc2)CNC(C)(C)C)cc1 (configuration not stated) | 80 | 1 | -97 | 97* | 0.43 | -2
CCc1ccc2nc(NC(=O)c3cc(C)on3)sc2c1 | 133* | 0.6 | 82 | -82 | 3.5* | 44
NC(=O)c1ccccc1NC(=S)NC(=O)CCc1ccccc1 | 105 | 1 | -71 | 71* | 1.9 | 0
CCN(CC)c1ccc(NC(=S)NC(=O)c2cccs2)cc1 | 134* | 1 | 97 | -97 | 1.9 | 4
O=C(Cn1ncc(Cl)c(Cl)c1=O)NCC1CCCCC1 | 90 | 1 | -97 | 97* | 0.89 | 0
O=C(Nc1ccc(N2CCCC2)c(Cl)c1)c1cccs1 | 142* | 0.3 | 235* | -235 | 7.4* | 66*
CSC1=NCCN1C(=O)c1c(F)cccc1F | 95 | 1.1 | 21 | -21 | 0.96 | -6
CN=Cc1sc2ccccc2c1O | 101 | 1 | 31 | -31 | 1.1 | 3
Clc1ccc(OCc2cc(-c3ccccc3)no2)c(Cl)c1 | 72 | 0.5 | 188* | -188 | 4.5* | 51*
CCn1cc(Cl)c(C(=O)Nc2ccc(OC)c(OC)c2)n1 | 107 | 0.8 | 20 | -20 | 1.6 | 15
CCC(=O)Nc1ccc(C(=O)OCc2ccccc2Cl)cc1 | 137* | 1 | 45 | -45 | 1.6 | -5
CCOc1ccc(C(=O)CC(=O)C(=O)NCCc2ccc(OC)c(OC)c2)cc1 | 108 | 1 | 8 | -8 | 1.1 | -2
C=CCn1c(SCC(=O)Nc2ccc(-c3nc4ccc(C)cc4s3)cc2)nnc1-c1ccncc1 | 130* | 1 | 160* | -160 | 1.5 | -3
Cc1cc(Nc2ccccc2)n(C(=O)c2ccc(Cl)cc2)n1 | 123 | 1 | -7 | 7 | 1.6 | -4
COc1ccc(-c2nc(-c3ccccc3OC)no2)cc1OC | 132* | 0.8 | 31 | -31 | 1.2 | 18
SMILES | STAT1 act | FLuc stim CS | APP 5'UTR act | APP 5UTR inh | NF-kB neuron act | FLuc inhib CS
N/C(=N\OC(=O)C1CCCCC1)c1cccnc1 | 114 | 0.5 | -2 | 2 | 1.2 | 47
CC(=O)n1c2c(c3ccccc31)OC(N)=C(C#N)C2c1ccc(C(C)C)cc1 (configuration not stated) | 129* | 1.1 | 48 | -48 | 0.61 | -5
O=C(N/C(=C/C=C/c1ccccc1)C(=O)N1CCOCC1)c1ccccc1Br | 98 | 1 | 16 | -16 | 1.1 | 0
O=C(/C=C/c1cccc([N+](=O)[O-])c1)Nc1ccc(Cl)cn1 | 113 | 1 | 45 | -45 | 0.56 | 0
Cc1nc(NC(=O)c2ccc(Br)s2)sc1C(=O)N(C)C | 138* | 0.6 | 132 | -132 | 3 | 40
O=C(NCCCN1CCOCC1)c1cccc(S(=O)(=O)Nc2cc(Cl)ccc2Cl)c1 | 91 | 1.1 | -4 | 4 | 0.97 | -5
C=CCn1c(O)c(N=NC(=S)Nc2ccccc2F)c2ccccc21 | 97 | 1 | -19 | 19 | 1.3 | -4
COc1ccc(N=Cc2nc(-c3ccccc3)oc2OC(=O)c2ccccc2)cc1 | 132* | 1 | 102 | -102 | 2 | 4
CC(C)CN1CCN(Cc2ccc3ncccc3c2)CC1CCO (configuration not stated) | 101 | 1.1 | 1 | -1 | 0.88 | -6
O=C(CSc1ccccc1)N1CCc2ccccc21 | 132* | 0.8 | 78 | -78 | 3 | 21
c1ccc2c(-c3csc(-c4ccncc4)n3)c[nH]c2c1 | 147* | 0.8 | 31 | -31 | 2.2 | 20
O=C1OCC2=C1C(c1ccc(F)cc1)c1cc3c(cc1N2)OCCO3 (configuration not stated) | 99 | 1 | -94 | 94* | 2.9 | 0
COC(=O)Cc1ccc(NC(=S)N2CCCCC2C)cc1 (configuration not stated) | 94 | 0.2 | 5 | -5 | 1.3 | 83*
Cc1ccc(-n2c(C)nnc2SCC(=O)NNC(=O)c2ccco2)cc1 | 104 | 1 | 8 | -8 | 1.1 | 2
CSc1ccccc1NC(=O)c1cc2ncc(Br)cn2n1 | 142* | 1 | 73 | -73 | 1.5 | 4
O=C(NCCn1ccc2ccccc21)c1ccc2c(c1)OCO2 | 139* | 0.9 | 150* | -150 | 5.7* | 10
COc1ccc(/C=N/n2c(N)nc3ccccc32)cc1OC | 115 | 0.4 | 12 | -12 | 0.95 | 60*
Cc1cc(C(=O)Nc2sc(C)c(-c3ccc(F)cc3)c2C(N)=O)no1 | 161* | 0.6 | 51 | -51 | 0.86 | 40
Cc1cc(O)cc2c(=O)c3ccccc3sc12 | 103 | 1 | 29 | -29 | 1 | 4
CCCn1nc2cc(C(=O)NCCc3cccs3)ccc2c1OCC | 124 | 1 | 39 | -39 | 2 | -1
CCOC1OC(=O)C(Cl)=C1Nc1ccc(C)cc1C (configuration not stated) | 95 | 1.1 | -4 | 4 | 1.5 | -7
Cc1cc(N/N=C/c2ccccc2Cl)nc(NCc2ccccc2)n1 | 100 | 0.4 | 4 | -4 | 0.75 | 60*
CCn1c(COc2ccc3c(c2)CCCC3)nnc1SCC(=O)Nc1nccs1 | 102 | 1.1 | 0 | 0 | 0.99 | -7
